Measurements from different studies.
Compare with care: the assays were run in different laboratories.
Target: Cyclin-dependent kinase-like 2 (CDKL2, Homo sapiens, UniProt Q92772)
Sequence (Q92772 1-493, as in one of the studies): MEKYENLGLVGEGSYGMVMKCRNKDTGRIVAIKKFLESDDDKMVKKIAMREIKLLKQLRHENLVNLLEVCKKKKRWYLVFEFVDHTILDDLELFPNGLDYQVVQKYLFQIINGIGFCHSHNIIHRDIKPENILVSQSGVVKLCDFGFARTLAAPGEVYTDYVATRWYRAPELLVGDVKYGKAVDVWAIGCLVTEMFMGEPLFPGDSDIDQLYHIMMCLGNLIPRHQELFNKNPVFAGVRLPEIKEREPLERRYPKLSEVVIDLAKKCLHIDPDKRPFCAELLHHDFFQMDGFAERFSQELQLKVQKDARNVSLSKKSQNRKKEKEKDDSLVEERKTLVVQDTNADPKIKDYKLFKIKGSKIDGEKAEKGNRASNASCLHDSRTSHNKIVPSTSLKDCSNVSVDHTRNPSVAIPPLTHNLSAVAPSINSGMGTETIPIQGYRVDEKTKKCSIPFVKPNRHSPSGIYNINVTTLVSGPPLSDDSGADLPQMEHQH

Compound | test | setting | remaining binding [%]
Cn1cc(Cl)c2c(Oc3c(F)cc(Nc4cc(Cl)nc(N)n4)cc3F)ccnc21 | cell-free assay, competition with immobilised ligand | 0.1 µM | 100
O=C(NCCCN1CCOCC1)c1ccc(Nc2ncc(Cl)c(-c3ccc(Cl)s3)n2)cc1 | binding, competition with immobilised ligand | 1 µM | 19
N#Cc1ccc(Nc2ccc3[nH]c(=O)[nH]c3c2)c(Cl)c1 | binding, competition with immobilised ligand | 1 µM | 100
CNC(=O)[C@@H]1CC[C@@H](n2c(-c3ccc4cnccc4c3)nc3ccc(C(=O)NCc4cccc(C(N)=O)c4)cc32)C1 | binding, competition with immobilised ligand | 1 µM | 100
COc1ccnn2ncc(-c3ccnc(N(C)C)n3)c12 | binding | 1 µM | 91
FC(F)(F)Oc1cccc(-c2cnc3ccc(-c4ccncc4)nn23)c1 | cell-free assay, competition with immobilised ligand | 5 µM | 67
Cc1nc(C2CCN(C(=O)c3ccc(OC(F)(F)F)cc3N)CC2)c2ncc(N3CCN(C)CC3)cc2n1 | cell-free assay, competition with immobilised ligand | 1 µM | 100
CC1CCCN1c1nccc(-c2cnn3ncccc23)n1 (stereo not shown) | binding | 1 µM | 100
O=C(NCCCN1CCOCC1)c1ccc(Nc2nccc(-c3cc4ccccc4s3)n2)cc1 | binding, competition with immobilised ligand | 1 µM | 7.3
N[C@@H]1CCN(c2nccc(-c3cnn4ncccc34)n2)C1 | binding | 1 µM | 100
CN(c1ccnc(CNc2nc(Nc3ccc4c(c3)CC(=O)N4)ncc2C(F)(F)F)n1)S(C)(=O)=O | cell-free assay, competition with immobilised ligand | 1 µM | 84
COc1cnc(Nc2cccc(S(N)(=O)=O)c2)nc1N1CCN(c2ccccc2)C(=O)C1 | binding, competition with immobilised ligand | 1 µM | 98
Nc1ncc2c(n1)-c1c([nH]c3ccc(C#CC4CC4)cc13)CCCC2 | binding, competition with immobilised ligand | 1 µM | 96
CS(=O)(=O)N1CCCC(NC(=O)[C@H](CCC2CCCCC2)NC(=O)c2ccc(CNc3ncnc4c3nnn4-c3ccccc3)cc2)C1 (stereo partly shown) | cell-free assay, competition with immobilised ligand | 0.1 µM | 100
CN(CCCC(F)(F)F)c1nccc(-c2cnn3ncccc23)n1 | binding | 1 µM | 100
O=C(NCC1CCOCC1)c1n[nH]cc1NC(=O)c1c(F)cccc1F | binding, competition with immobilised ligand | 1 µM | 93
CN(C)c1nccc(-c2cnc3ncccn23)n1 | binding | 1 µM | 100
Cc1cnc(Nc2ccc(C(=O)N3CCC(N4CCCC4)CC3)cc2)nc1-c1cc2ccccc2s1 | binding, competition with immobilised ligand | 1 µM | 12
C[C@@H]1CCN(c2nccc(-c3cnn4ncccc34)n2)C1 | binding | 1 µM | 99
CS(=O)(=O)N1CCCC(NC(=O)[C@H](CCC2CCCCC2)NC(=O)c2ccc(CNC(=O)c3cnc4ccccn34)cc2)C1 (stereo partly shown) | cell-free assay, competition with immobilised ligand | 0.1 µM | 85
C[C@@H](c1ccc(-n2cnc3c(N)ncnc32)cc1)N1CCc2nn(C)c(Cc3ccccc3)c2C1=O | binding, competition with immobilised ligand | 0.1 µM | 67
C=CC(=O)N1CCC(C(=O)NCC(=O)N2CCN(c3nc(-c4cnc(N)nc4C(F)F)nc(N4CCOCC4)n3)CC2)CC1 | binding, competition with immobilised ligand | 1 µM | 100
